Measurements taken from ChEMBL document CHEMBL4312005, “Optimization of pyrrolizine-based Schiff bases with 4-thiazolidinone motif: Design, synthesis and investigation of cytotoxicity and anti-inflammatory potency” (Eur J Med Chem, 2020).

How the values were obtained:
[1] = system: MCF7; test: Antiproliferative activity against human MCF7 cells assessed as cell viability at 5 uM incubated for 48 hrs by MTT assay (reference value: 100 %); format: functional; details: MCF7, 48 h, read-out: Activity
Procedure, shortened: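 Preliminary single-dose screen by MTT assay. MCF-7 cells grown in DMEM/10% FBS were exposed to 5 μM compound for 48 h, and growth% was determined. Values are mean ± S.D., n = 6.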

[2] = system: MCF7; test: Cell cycle arrest in human MCF7 cells assessed as G2/M phase accumulation at 5 uM incubated for 24 hrs by propidium iodide based flow cytometry (reference value: 17.2 to 26.8 %); format: functional
[3] = system: MCF7; test: Cell cycle arrest in human MCF7 cells assessed as S phase accumulation at 5 uM incubated for 24 hrs by propidium iodide based flow cytometry (reference value: 17.3 to 28.5 %); format: functional
[4] = system: MCF7; test: Cell cycle arrest in human MCF7 cells assessed as G1 accumulation at 10 uM incubated for 24 hrs by propidium iodide based flow cytometry (reference value: 49.6 to 55.1 %); format: functional
[5] = system: MCF7; test: Induction of apoptosis in human MCF7 cells assessed as viable cells at 5 uM incubated for 24 hrs by annexin V FITC and propidium iodide staining based flow cytometry (reference value: 76 to 95.9 %); format: functional; details: MCF7, 24 h, read-out: Activity
[6] = system: HT-29; test: Antiproliferative activity against human HT-29 cells assessed as reduction in cell growth incubated for 72 hrs by MTT assay; format: functional, cell-based; details: HT-29, 72 h
Procedure, shortened: (§1)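 MTT assay on MCF-7, A2780, HT29 and normal MRC5 fibroblast lines (ATCC) grown in DMEM with 10% FBS. Cells exposed to compounds for 72 h, then reduced MTT read at 570 nm.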

[7] = system: MCF7; test: Induction of apoptosis in human MCF7 cells assessed as late apoptotic cells at 5 uM incubated for 24 hrs by annexin V FITC and propidium iodide staining based flow cytometry (reference value: 0 to 2.5 %); format: functional
[8] = Selectivity index, ratio of IC50 for cytotoxicity against human MRC5 cells to IC50 for antiproliferative activity against human MCF7 cells; details: MRC5 cells versus MCF7 cells
[9] = system: MCF7; test: Induction of apoptosis in human MCF7 cells assessed as necrotic cells at 10 uM incubated for 24 hrs by annexin V FITC and propidium iodide staining based flow cytometry (reference value: 4.1 to […]); format: functional
[10] = system: MCF7; test: Cell cycle arrest in human MCF7 cells assessed as subG1 accumulation at 10 uM incubated for 24 hrs by propidium iodide based flow cytometry (reference value: 0.6 to 3 %); format: functional
[11] = target: Prostaglandin G/H synthase 1 (Homo sapiens, UniProt P23219); test: Inhibition of human COX1 using arachidonic acid as substrate incubated for 2 mins by ELISA method
[12] = system: MCF7; test: Cell cycle arrest in human MCF7 cells assessed as G1 accumulation at 5 uM incubated for 24 hrs by propidium iodide based flow cytometry (reference value: 49.6 to 55.1 %); format: functional
[13] = system: MCF7; test: Induction of apoptosis in human MCF7 cells assessed as necrotic cells at 5 uM incubated for 24 hrs by annexin V FITC and propidium iodide staining based flow cytometry (reference value: 4.1 to […]); format: functional
[14] = system: MCF7; test: Induction of apoptosis in human MCF7 cells assessed as viable cells at 1 uM incubated for 24 hrs by annexin V FITC and propidium iodide staining based flow cytometry (reference value: 76 to 95.9 %); format: functional; details: MCF7, 24 h, read-out: Activity
[15] = system: MCF7; test: Induction of apoptosis in human MCF7 cells assessed as early apoptotic cells at 10 uM incubated for 24 hrs by annexin V FITC and propidium iodide staining based flow cytometry (reference value: 0 to 9 %); format: functional
[16] = system: MCF7; test: Induction of apoptosis in human MCF7 cells assessed as viable cells at 10 uM incubated for 24 hrs by annexin V FITC and propidium iodide staining based flow cytometry (reference value: 76 to 95.9 %); format: functional; details: MCF7, 24 h, read-out: Activity
[17] = system: MCF7; test: Cell cycle arrest in human MCF7 cells assessed as G2/M phase accumulation at 10 uM incubated for 24 hrs by propidium iodide based flow cytometry (reference value: 17.2 to 26.8 %); format: functional
[18] = Selectivity index, ratio of IC50 for cytotoxicity against human MRC5 cells to IC50 for antiproliferative activity against human HT-29 cells; details: MRC5 cells versus HT-29 cells
[19] = system: MCF7; test: Cell cycle arrest in human MCF7 cells assessed as S phase accumulation at 1 uM incubated for 24 hrs by propidium iodide based flow cytometry (reference value: 17.3 to 28.5 %); format: functional
[20] = system: MCF7; test: Induction of apoptosis in human MCF7 cells assessed as early apoptotic cells at 1 uM incubated for 24 hrs by annexin V FITC and propidium iodide staining based flow cytometry (reference value: 0 to 9 %); format: functional
[21] = system: Rattus norvegicus; test: Antiinflammatory activity against albino rats assessed as inhibition of carrageenan-induced paw edema at 0.5 mmol, po measured after 2 hrs relative to control; format: functional
Procedure, shortened: (§2)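 Carrageenan rat paw edema (Winter method) in male and female adult albino rats (100-140 g). […] Swelling inhibition expressed as % of control at 2-4 h after carrageenan injection.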

[22] = system: MCF7; test: Antiproliferative activity against human MCF7 cells assessed as reduction in cell growth incubated for 72 hrs by MTT assay; format: functional, cell-based; details: MCF7, 72 h; procedure, shortened: as §1
[23] = system: A2780; test: Antiproliferative activity against human A2780 cells assessed as reduction in cell growth incubated for 72 hrs by MTT assay; format: functional, cell-based; details: A2780, 72 h; procedure, shortened: as §1
[24] = system: MCF7; test: Induction of apoptosis in human MCF7 cells assessed as late apoptotic cells at 1 uM incubated for 24 hrs by annexin V FITC and propidium iodide staining based flow cytometry (reference value: 0 to 2.5 %); format: functional
[25] = system: MCF7; test: Induction of apoptosis in human MCF7 cells assessed as necrotic cells at 1 uM incubated for 24 hrs by annexin V FITC and propidium iodide staining based flow cytometry (reference value: 4.1 to […]); format: functional
[26] = system: MCF7; test: Cell cycle arrest in human MCF7 cells assessed as S phase accumulation at 10 uM incubated for 24 hrs by propidium iodide based flow cytometry (reference value: 17.3 to 28.5 %); format: functional
[27] = system: Rattus norvegicus; test: Antiinflammatory activity against albino rats assessed as inhibition of carrageenan-induced paw edema at 0.5 mmol, po measured after 4 hrs relative to control; format: functional; procedure, shortened: as §2
[28] = system: MCF7; test: Induction of apoptosis in human MCF7 cells assessed as late apoptotic cells at 10 uM incubated for 24 hrs by annexin V FITC and propidium iodide staining based flow cytometry (reference value: 0 to 2.5 %); format: functional
[29] = system: MCF7; test: Cell cycle arrest in human MCF7 cells assessed as G1 accumulation at 1 uM incubated for 24 hrs by propidium iodide based flow cytometry (reference value: 49.6 to 55.1 %); format: functional
[30] = system: MCF7; test: Cell cycle arrest in human MCF7 cells assessed as subG1 accumulation at 5 uM incubated for 24 hrs by propidium iodide based flow cytometry (reference value: 0.6 to 3 %); format: functional
[31] = system: MRC5; test: Cytotoxicity against human MRC5 cells assessed as reduction in cell growth incubated for 72 hrs by MTT assay; format: cell-based; details: MRC5, 72 h; procedure, shortened: as §1
[32] = system: MCF7; test: Cell cycle arrest in human MCF7 cells assessed as subG1 accumulation at 1 uM incubated for 24 hrs by propidium iodide based flow cytometry (reference value: 0.6 to 3 %); format: functional
[33] = system: MCF7; test: Induction of apoptosis in human MCF7 cells assessed as early apoptotic cells at 5 uM incubated for 24 hrs by annexin V FITC and propidium iodide staining based flow cytometry (reference value: 0 to 9 %); format: functional
[34] = system: MCF7; test: Cell cycle arrest in human MCF7 cells assessed as G2/M phase accumulation at 1 uM incubated for 24 hrs by propidium iodide based flow cytometry (reference value: 17.2 to 26.8 %); format: functional
[35] = Selectivity index, ratio of IC50 for cytotoxicity against human MRC5 cells to IC50 for antiproliferative activity against human A2780 cells; details: MRC5 cells versus A2780 cells
[36] = system: Rattus norvegicus; test: Antiinflammatory activity against albino rats assessed as inhibition of carrageenan-induced paw edema at 25 mg/kg, po measured after 4 hrs relative to control; format: functional; procedure, shortened: as §2
[37] = system: Rattus norvegicus; test: Antiinflammatory activity against albino rats assessed as inhibition of carrageenan-induced paw edema at 25 mg/kg, po measured after 2 hrs relative to control; format: functional; procedure, shortened: as §2
[38] = system: Rattus norvegicus; test: Antiinflammatory activity against albino rats assessed as inhibition of carrageenan-induced paw edema at 15 mg/kg, po measured after 2 hrs relative to control; format: functional
Procedure, shortened: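 Winter carrageenan rat paw oedema model in adult albino rats of both sexes (100-140 g). Compounds given orally before carrageenan injection into the paw. Oedema inhibition % versus untreated control read at 2-4 h post-carrageenan. Significance versus control was tested at P < 0.05, 0.01 and 0.001. Animal work approved by the Umm Al-Qura University pharmacy ethics committee.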

[39] = system: Rattus norvegicus; test: Antiinflammatory activity against albino rats assessed as inhibition of carrageenan-induced paw edema at 15 mg/kg, po measured after 4 hrs relative to control; format: functional; procedure, shortened: as §2

Prostaglandin G/H synthase 1, sequence (P23219 whole entry): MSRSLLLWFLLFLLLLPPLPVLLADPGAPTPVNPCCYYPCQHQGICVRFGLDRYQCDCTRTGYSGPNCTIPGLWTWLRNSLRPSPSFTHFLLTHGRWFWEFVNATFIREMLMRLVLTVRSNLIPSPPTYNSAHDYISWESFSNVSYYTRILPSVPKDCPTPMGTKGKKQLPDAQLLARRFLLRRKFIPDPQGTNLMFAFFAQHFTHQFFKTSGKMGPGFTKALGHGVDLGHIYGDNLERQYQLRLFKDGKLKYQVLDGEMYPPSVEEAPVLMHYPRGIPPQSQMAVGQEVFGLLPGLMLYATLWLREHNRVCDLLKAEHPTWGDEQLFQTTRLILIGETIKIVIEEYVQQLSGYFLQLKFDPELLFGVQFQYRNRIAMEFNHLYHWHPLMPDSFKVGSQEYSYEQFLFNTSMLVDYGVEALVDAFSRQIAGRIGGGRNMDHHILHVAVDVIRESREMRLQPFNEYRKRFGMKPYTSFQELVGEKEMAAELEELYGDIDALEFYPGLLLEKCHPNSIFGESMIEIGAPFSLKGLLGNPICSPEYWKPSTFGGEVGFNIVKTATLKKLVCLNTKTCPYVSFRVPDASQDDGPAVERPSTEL

Row | SMILES | viability at 5 µM [1] [%] | Activity [2] [%] | Activity [3] [%] | Activity [4] [%] | viability at 5 µM [5] [%] | IC50 [6] [µM] | Activity [7] [%] | selectivity ratio [8] | Activity [9] [%] | Activity [10] [%] | IC50 [11] [µM] | Activity [12] [%] | Activity [13] [%] | viability at 1 µM [14] [%] | Activity [15] [%] | viability at 10 µM [16] [%] | Activity [17] [%] | selectivity ratio [18] | Activity [19] [%] | Activity [20] [%] | other results
1 | N#Cc1c(/N=C/c2ccc(O)cc2)c(C(=O)Nc2ccc(Br)cc2)n2c1CCC2 | 69 | 22 | 49.7 | 27.9 | 66.3 | 14.5 | 7.4 | 2 to 52 | 20.6 | 0.8 | 72 | 28.9 | 17.8 | 65.7 | 5 | 69.2 | 19.8 | 2 to 52 | 54.1 | 10.2 | inhibition (INH) [21]: 28.15%; IC50 [22]: 0.49 µM; IC50 [23]: 0.47 µM; Activity [24]: 9.8%; Activity [25]: 14.3%; Activity [26]: 51.9%; inhibition (INH) [27]: 44.51%; Activity [28]: 5.2%; Activity [29]: 31.7%; Activity [30]: 0.4%; IC50 [31]: 25 µM; Activity [32]: 0.4%; Activity [33]: 8.6%; Activity [34]: 14.2%; selectivity ratio [35]: 2 to 52
2 | N#Cc1c(/N=C/c2ccco2)c(C(=O)Nc2ccc(Br)cc2)n2c1CCC2 | 64 | 21.8 | 53.6 | 25 | 67 | 2.04 | 6.3 | 1 to 10 | 16.4 | 0.4 | 13.2 | 25.5 | 15.2 | 67 | 7.2 | 71.2 | 23 | 1 to 10 | 53.7 | 12.8 | inhibition (INH) [21]: 18.83%; IC50 [22]: 6.89 µM; IC50 [23]: 12.2 µM; Activity [24]: 8.8%; Activity [25]: 11.4%; Activity [26]: 51.5%; inhibition (INH) [27]: 35.79%; Activity [28]: 5.3%; Activity [29]: 24.5%; Activity [30]: 0.4%; IC50 [31]: 15.7 µM; Activity [32]: 1.1%; Activity [33]: 11.5%; Activity [34]: 22.1%; selectivity ratio [35]: 1 to 10
3 | Cc1ccc(-c2cc(C(F)(F)F)nn2-c2ccc(S(N)(=O)=O)cc2)cc1 [CELECOXIB] | – | – | – | – | – | – | – | – | – | – | – | – | – | – | – | – | – | – | – | – | inhibition in vivo at 25 mg/kg [36]: 67.4%; inhibition in vivo at 25 mg/kg [37]: 37%
4 | COc1ccc2c(c1)c(CC(=O)O)c(C)n2C(=O)c1ccc(Cl)cc1 [INDOMETHACIN] | – | – | – | – | – | – | – | – | – | – | – | – | – | – | – | – | – | – | – | – | inhibition in vivo at 15 mg/kg [38]: 32.3%; inhibition in vivo at 15 mg/kg [39]: 56.4%
